For experiment [1], the target named is T1, Toll-like receptor 7 (Homo sapiens) (UniProt Q9NYK1).
T1 sequence (whole entry): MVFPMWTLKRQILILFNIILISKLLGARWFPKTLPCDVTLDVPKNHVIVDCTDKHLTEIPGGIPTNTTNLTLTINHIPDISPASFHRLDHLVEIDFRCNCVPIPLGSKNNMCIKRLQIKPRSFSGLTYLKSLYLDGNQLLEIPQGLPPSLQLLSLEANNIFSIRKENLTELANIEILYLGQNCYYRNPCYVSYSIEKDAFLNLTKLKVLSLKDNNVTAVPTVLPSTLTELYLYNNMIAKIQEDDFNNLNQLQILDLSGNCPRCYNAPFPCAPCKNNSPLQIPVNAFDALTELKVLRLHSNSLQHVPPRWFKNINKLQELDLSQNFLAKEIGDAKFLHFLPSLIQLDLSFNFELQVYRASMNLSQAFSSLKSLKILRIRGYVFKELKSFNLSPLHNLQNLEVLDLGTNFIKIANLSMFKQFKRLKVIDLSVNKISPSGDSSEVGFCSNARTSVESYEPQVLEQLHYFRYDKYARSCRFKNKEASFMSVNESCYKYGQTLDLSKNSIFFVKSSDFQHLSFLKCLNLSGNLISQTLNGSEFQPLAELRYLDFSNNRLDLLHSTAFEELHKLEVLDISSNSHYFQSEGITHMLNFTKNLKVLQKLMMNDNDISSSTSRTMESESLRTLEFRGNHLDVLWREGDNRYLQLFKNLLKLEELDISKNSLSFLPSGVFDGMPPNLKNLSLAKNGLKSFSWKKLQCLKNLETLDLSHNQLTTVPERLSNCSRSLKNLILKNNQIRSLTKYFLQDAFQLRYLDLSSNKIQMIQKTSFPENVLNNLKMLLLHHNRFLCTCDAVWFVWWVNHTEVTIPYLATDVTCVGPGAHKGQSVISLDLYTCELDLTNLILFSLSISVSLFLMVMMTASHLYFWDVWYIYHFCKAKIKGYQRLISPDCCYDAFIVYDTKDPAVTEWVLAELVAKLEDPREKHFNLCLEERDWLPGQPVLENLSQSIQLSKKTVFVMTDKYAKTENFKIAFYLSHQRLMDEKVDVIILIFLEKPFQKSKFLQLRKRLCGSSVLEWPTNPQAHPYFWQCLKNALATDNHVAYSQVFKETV
As to the kind of experiment: Antagonist activity at TLR7 expressed in HEK293 cells co-transfected with NF-kappaB/sAP gene assessed as inhibition of gardiquimod-induced NF-kappaB activation at 250 uM by reporter gene assay. The format is functional, cell-based. The procedure, abridged:
(§1)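 HEK-Blue-7 cells (HEK293 stably carrying TLR7 plus NF-κB/AP-1-driven secreted alkaline phosphatase), kept in selection medium with zeocin and normocin. Seeded at ~10⁵ cells/mL and grown to confluency, then stimulated with gardiquimod 1 μg/mL while serially diluted compounds were added at the same time (highest 250 μM). Incubated overnight; supernatant sAP read with chromogen at 620 nm; duplicates or quadruplicates.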
(In a reporter assay the amount or activity of a reporter protein is the signal.)

Experiment [2] addresses Toll-like receptor 8 (Homo sapiens) (UniProt Q9NR97). In words: Antagonist activity at TLR8 expressed in HEK293 cells co-transfected with NF-kappaB/sAP gene assessed as inhibition of CL075-induced NF-kappaB activation at 250 uM by reporter gene assay.
Experiment [3] addresses T2, Toll-like receptor 7 (Homo sapiens, UniProt Q9NYK1).
T2 sequence (Q9NYK1 whole entry): T1 sequence (whole entry)
In words: Antagonist activity at TLR7 expressed in HEK293 cells co-transfected with NF-kappaB/sAP gene assessed as inhibition of 1 ug/ml of gardiquimod-induced NF-kappaB activation by reporter gene assay. The class given is functional, cell-based. The method in brief:
as §1

The target in experiment [4] is T3, Toll-like receptor 8 (Homo sapiens, UniProt Q9NR97).
T3 sequence (Q9NR97 whole entry): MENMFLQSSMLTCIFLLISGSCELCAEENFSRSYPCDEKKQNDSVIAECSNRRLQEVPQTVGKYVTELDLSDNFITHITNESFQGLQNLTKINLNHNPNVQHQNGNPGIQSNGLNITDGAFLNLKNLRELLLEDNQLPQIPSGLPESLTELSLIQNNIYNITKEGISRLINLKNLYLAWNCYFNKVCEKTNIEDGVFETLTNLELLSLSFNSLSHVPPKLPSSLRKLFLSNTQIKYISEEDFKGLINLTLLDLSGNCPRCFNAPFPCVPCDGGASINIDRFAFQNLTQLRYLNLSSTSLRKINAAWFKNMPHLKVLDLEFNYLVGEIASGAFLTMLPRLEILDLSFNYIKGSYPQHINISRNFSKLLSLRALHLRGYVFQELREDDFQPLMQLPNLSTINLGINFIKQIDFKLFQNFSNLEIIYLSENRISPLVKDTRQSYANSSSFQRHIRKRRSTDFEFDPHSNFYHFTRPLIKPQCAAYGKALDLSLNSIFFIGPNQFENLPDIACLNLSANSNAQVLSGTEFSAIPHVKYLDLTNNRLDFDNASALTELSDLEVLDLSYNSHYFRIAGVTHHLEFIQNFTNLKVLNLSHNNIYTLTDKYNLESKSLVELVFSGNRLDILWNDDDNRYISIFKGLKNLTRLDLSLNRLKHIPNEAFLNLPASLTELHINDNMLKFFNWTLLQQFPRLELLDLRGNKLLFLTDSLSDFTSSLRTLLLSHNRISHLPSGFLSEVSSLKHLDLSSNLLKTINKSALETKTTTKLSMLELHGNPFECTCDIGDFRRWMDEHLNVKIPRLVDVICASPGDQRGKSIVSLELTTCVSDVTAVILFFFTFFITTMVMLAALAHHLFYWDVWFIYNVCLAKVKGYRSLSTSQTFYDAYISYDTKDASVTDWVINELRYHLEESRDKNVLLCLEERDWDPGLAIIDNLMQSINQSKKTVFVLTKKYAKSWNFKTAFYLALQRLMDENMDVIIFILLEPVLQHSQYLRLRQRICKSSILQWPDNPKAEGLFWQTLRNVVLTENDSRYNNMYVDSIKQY
As to the kind of experiment: Antagonist activity at TLR8 expressed in HEK293 cells co-transfected with NF-kappaB/sAP gene assessed as inhibition of CL075-induced NF-kappaB activation by reporter gene assay. The format is functional, cell-based.

For experiment [5], the target named is T2, Toll-like receptor 7. In words: Antagonist activity at TLR7 expressed in HEK293 cells co-transfected with NF-kappaB/sAP gene assessed as inhibition of 250 ng/ml of gardiquimod-induced NF-kappaB activation by reporter gene assay.

Active and inactive are the calls of the source. No cut-off for these calls is given here.

With `CCNCc1nc2c3ccccc3ncc2n1CCCO`, the inhibition entry in experiment [1] and in experiment [2] was “inactive” throughout. As for `CCCCCCCCCc1nc2c3ccccc3ncc2n1Cc1ccc(OC)cc1`, the IC50 in experiment [3] was determined as 19.4 µM. For `Cn1c(-c2ccccc2)nc2c3ccccc3ncc21`, the IC50 in experiment [3] worked out at 21.6 µM; in experiment [4] it was 25.8 µM. Regarding `CCCCCCCCCc1nc2c3ccccc3ncc2n1C`, in experiment [3], the IC50 stood at 10.1 µM. Take `C#CCn1c(C2CCCCC2)nc2c3ccccc3ncc21`: the IC50 in experiment [3] turned out to be 21.9 µM; in experiment [4] it was 21.1 µM. `CC(C)(O)Cn1c(-c2ccccc2)nc2c3ccccc3ncc21`: the inhibition entry in experiment [1] is “inactive”. The 50% inhibitory concentration (IC50) in experiment [4] worked out at 38.4 µM. Regarding `COc1ccc(Cn2c(C3CCCCC3)nc3c4ccccc4ncc32)cc1`, the figures for the IC50 in experiment [3] and in experiment [4] were 19.9 µM and 40 µM, respectively. The like results for `C#CCn1c(CNCC)nc2c3ccccc3ncc21` were, in that order, 26.1 µM and 28.1 µM.

With `CCNCc1nc2c3ccccc3nc(NC(=O)c3ccccc3)c2n1CC(C)(C)O`, in experiment [1], the inhibition result is “inactive”. In addition, in experiment [4], the concentration for half-maximal inhibition (IC50) is 21.2 µM. The matching figures for `OCCCn1c(-c2ccccc2)nc2c3ccccc3ncc21`: “inactive” and 37.2 µM. `COc1ccc(Cn2c(-c3ccccc3)nc3c4ccccc4[n+](Cc4ccc(OC)cc4)cc32)cc1`: the IC50 in experiment [5] was 0.82 µM; in experiment [3] it was 2.79 µM; in experiment [4], 4.55 µM.

In the case of `COc1ccc(Cn2c(-c3ccccc3)nc3c4ccccc4ncc32)cc1`, the inhibition entry in experiment [1] and in experiment [2] was “inactive” each time. Turning to `CCCCCCCCCc1nc2c3ccccc3ncc2n1CC(C)(C)O`, the IC50 in experiment [3] was found to be 14.4 µM. The same measure, in the same setting: in the case of `CCNCc1nc2c3ccccc3ncc2n1C` it was 30.4 µM. For `C#CCn1c(CCCCCCCCC)nc2c3ccccc3ncc21`, the 50% inhibitory concentration (IC50) amounted to 8.58 µM in experiment [3] and 10.1 µM in experiment [4].

As to `Cn1c(C2CCCCC2)nc2c3ccccc3ncc21`, the results for the IC50 in experiment [3] and in experiment [4] were 22 µM and 24.3 µM, respectively. Regarding `OCCCn1c(C2CCCCC2)nc2c3ccccc3ncc21`, the inhibition entry in experiment [1] is “inactive”. In addition, the IC50 in experiment [4] came out at 20.3 µM.

Take `CCNCc1nc2c3ccccc3[n+]([O-])cc2n1CC(C)(C)O`: in experiment [1], the inhibition result was “inactive”. The IC50 in experiment [4] was 46.5 µM.

As for `CC(C)(O)Cn1c(C2CCCCC2)nc2c3ccccc3ncc21`, in experiment [1], the inhibition entry is “inactive”. In addition, the IC50 in experiment [4] turned out to be 38.7 µM.

`CCNCc1nc2c3ccccc3ncc2n1Cc1ccc(OC)cc1`: the IC50 in experiment [3] was 28 µM; in experiment [4], 59.6 µM. As for `CCCCCCCCCc1nc2c3ccccc3ncc2n1CCCO`, the inhibition result in experiment [1] was “inactive”. The IC50 in experiment [4] was 4.81 µM. As for `C#CCn1c(-c2ccccc2)nc2c3ccccc3ncc21`, the IC50 in experiment [3] amounted to 14.8 µM; in experiment [4], 13.7 µM.

Usually IC50 stands for the concentration that inhibits the measured activity by half.

(Values after ChEMBL document CHEMBL1795244, “Preliminary evaluation of a 3H imidazoquinoline library as dual TLR7/TLR8 antagonists” (Bioorg Med Chem, 2011).)
